# In the EternaBench riboswitch data:
# How the values were obtained:
# MS2 coat protein [1] = test: apparent Kd, MS2 coat protein; higher = weaker binding; RNA-MaP array; theophylline 2 mM where present
# Summary of the method: (§1)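 The apparent Kd is reported as the median of filtered per-cluster binding-curve fits. To get these curves, designs transcribed by stalled E. coli RNA polymerase on Illumina sequencing-chip clusters were titrated with SNAP-549-labelled MS2 coat protein from 0.7 or 1.5 nM, doubling to 3 µM. Titrations were run without and then with constant ligand in 100 mM Tris-HCl pH 7.5, 80 mM KCl, 4 mM MgCl2, BSA, DTT, yeast tRNA and Tween-20, and green signal was normalised to red-channel RNA signal and control-cluster median Fmax.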
# MS2 coat protein [2] = test: apparent Kd, MS2 coat protein; higher = weaker binding; RNA-MaP array; tryptophan 2.4 mM where present
# Summary of the method: as §1
# [3] = designed as: OFF switch for theophylline, no ligand
# [4] = ligand present: theophylline, designed as: OFF switch for theophylline
# [5] = designed as: ON switch for theophylline, no ligand
# [6] = ligand present: theophylline, designed as: ON switch for theophylline
# [7] = designed as: OFF switch for tryptophan, no ligand
# [8] = ligand present: tryptophan, designed as: OFF switch for tryptophan
# [9] = designed as: ON switch for tryptophan, no ligand
# [10] = ligand present: tryptophan, designed as: ON switch for tryptophan
sequence,measurement,setting,value
AACAUGGGAUUAAAAUAAAUAAUAACUGAUACCAGACUAUAUAAUGUCCCUUGGCAGCAGAUACAUGAGGAUCACCCAUGUAUUA,apparent Kd,MS2 coat protein [1]; [3],12.9 nM
same,apparent Kd,MS2 coat protein [1]; [4],23.8 nM
CGUGGUGGGACGGAUACCAGCCACCGCGGCAACGCAACAUGAGGAUCACCCAUGUUGGGUGGCCCUUGGCAGCUGUCCUGCGGCG,apparent Kd,MS2 coat protein [1]; [5],11.5 nM
same,apparent Kd,MS2 coat protein [1]; [6],13.4 nM
UCGCAUUGCUGCGAUACCAGACAUGAGGAUCACCCAUGUACCAAGAAAACGUACAUAAAUGUCCCUUGGCAGCGCAGCAAUGCGU,apparent Kd,MS2 coat protein [1]; [3],443 nM
same,apparent Kd,MS2 coat protein [1]; [4],1110 nM
UUUGAUAGGACAGAUACCAGCGUGUUGUUGAACAUGAGGAUCACCCAUGUAGUGAUCAAGCGCCCUUGGCAGCUGGUUUGUUAGG,apparent Kd,MS2 coat protein [1]; [5],236 nM
same,apparent Kd,MS2 coat protein [1]; [6],81.7 nM
AGCGACAUGCGUGAUACCAGCUACAUGAGGAUCACCCAUGUACGUCAGAAAUGACUGUGUAGCCCUUGGCAGCAUAGUGCAUGUC,apparent Kd,MS2 coat protein [1]; [3],32.6 nM
same,apparent Kd,MS2 coat protein [1]; [4],60.7 nM
UGAUCCUACAGAGAUACCAGUGCCACUAAAUAACUAAACACAUGAGGAUCACCCAUGUAACACCCUUGGCAGCUCAACUAAAGGG,apparent Kd,MS2 coat protein [1]; [5],27.4 nM
same,apparent Kd,MS2 coat protein [1]; [6],19.2 nM
CUCUGAGUCCGAAAGGACUCAGAGGCGGAUACCAGCGAGGUCCAUCGCCCUUGGCAGCCGAACAUGAGGAUCACCCAUGUCGGUA,apparent Kd,MS2 coat protein [1]; [5],10.5 nM
same,apparent Kd,MS2 coat protein [1]; [6],14.5 nM
UCAUGAGGAUCACCCAUGUGGCGUCUUGAUACCAGACGAGAAGUAGUCCCUUGGCAGCAAAUACAUGAGGAUCACCCAUGUAGGA,apparent Kd,MS2 coat protein [1]; [3],38.6 nM
same,apparent Kd,MS2 coat protein [1]; [4],63.7 nM
AGACAUGAGGAUCACCCAUGUAGUAUGGAUACCAGAUCCAGAUUUAUCCCUUGGCAGCUGUGGUACAGCGUUGCAACGCUCCUAG,apparent Kd,MS2 coat protein [1]; [3],29.3 nM
same,apparent Kd,MS2 coat protein [1]; [4],28.9 nM
CGACGAUACCUGGAUACCAGCGACAUGAGGAUCACCCAUGUAUGUGGAUCAGCCAUGAUAUGCCCUUGGCAGCCACCAAAGUCGG,apparent Kd,MS2 coat protein [1]; [3],14.9 nM
same,apparent Kd,MS2 coat protein [1]; [4],51.9 nM
AGACAUGAGGAUCACCCAUGUAGUACGGAUACCAGAUCCAGAUGCGUCCCUUGGCAGCUGUGGUACAGCGUUACAUCGCUCGUAG,apparent Kd,MS2 coat protein [1]; [3],17.6 nM
same,apparent Kd,MS2 coat protein [1]; [4],17.6 nM
ACGAACGAUAGCGAUACCAGACGUACAUGAGGAUCACCCAUGUUUUGGGUAAGGUUAAUAGUCCCUUGGCAGCGCUUUAAGUUCG,apparent Kd,MS2 coat protein [1]; [3],59.6 nM
same,apparent Kd,MS2 coat protein [1]; [4],469 nM
AUAUCAUAGAGUGAUACCAGACUACAUGAGGAUCACCCAUGUGACAUUUAAAUAUCAUUUGUCCCUUGGCAGCACAUUAAGUACA,apparent Kd,MS2 coat protein [1]; [3],67.3 nM
same,apparent Kd,MS2 coat protein [1]; [4],65.4 nM
AUAAGUAAUGUCUCGUGUAUUAUUACAGAUACCAGACUAUCCUAUGUCCCUUGGCAGCUGGAUUACAUGAGGAUCACCCAUGUGG,apparent Kd,MS2 coat protein [1]; [3],43.6 nM
same,apparent Kd,MS2 coat protein [1]; [4],35 nM
ACCCAUAAUUGGGCGGGUGGAUUGAGUGAUACCAGUCGUAUACAUGACCCUUGGCAGCACCGACAUGAGGAUCACCCAUGUGCCA,apparent Kd,MS2 coat protein [1]; [5],39.7 nM
same,apparent Kd,MS2 coat protein [1]; [6],99.8 nM
AUAAAUAUAACCGAUACCAGCCUUAUACAUGAGGAUCACCCAUGUUAUGCUUCCUUUCUUGGCCCUUGGCAGCGGAAAUGGGUAA,apparent Kd,MS2 coat protein [1]; [5],57.9 nM
same,apparent Kd,MS2 coat protein [1]; [6],26.4 nM
AAUACCGGUCCUCGAGGGUGAUCCUCAUGACGAGGACCGGUACGGCCGCCACUCGAUAACAUGAGGAUCACCCAUGUAAUCGAGU,apparent Kd,MS2 coat protein [2]; [7],59 nM
same,apparent Kd,MS2 coat protein [2]; [8],56.4 nM
GGGACAUGAGGAUCACCCAUGUACCGGUCCCGAGGACCGGUACGGCCGCCACUCGAUGACCUCAUAGUCUGCCUGAGCAGCAGAC,apparent Kd,MS2 coat protein [2]; [9],41.3 nM
same,apparent Kd,MS2 coat protein [2]; [10],119 nM
AGCAACAAGUCGGCCGCCACUCAUUUAACAUGAGGAUCACCCAUGUGAAUAACAUGAUUGUAAUAGAGGACCGGGACAGUUGCAU,apparent Kd,MS2 coat protein [2]; [9],62.5 nM
same,apparent Kd,MS2 coat protein [2]; [10],31 nM
AGCCACUCGAGUGAUCCUCACGAGUGGCUACGAGGACCGGUACGGCCGCCACUCGAAUUAACAUGAGGAUCACCCAUGUAAUCUA,apparent Kd,MS2 coat protein [2]; [9],81 nM
same,apparent Kd,MS2 coat protein [2]; [10],53.8 nM
ACGUGGAAAAUUUGUGGUGCUGCCUCAGGCCGAGGACCGGUACGGCCGCCACUCGUACAUGAGGAUCACCCAUGUCGAGUCACUG,apparent Kd,MS2 coat protein [2]; [7],25.4 nM
same,apparent Kd,MS2 coat protein [2]; [8],22.2 nM
ACCGAAAGCUCACAUGAGGAUCACCCAUGUCGAGGACCGGUACGGCCGCCACUCGGCAAAUAUAAGGGUGGACGCGUCUCUGCGU,apparent Kd,MS2 coat protein [2]; [7],39 nM
same,apparent Kd,MS2 coat protein [2]; [8],79.8 nM
GCUAGGUCUACGGCCGCCACUAGACAUGGGUAAGACAUGAGGAUCACCCAUGUACUACGAGUGCAUAGGACCGGGUAGACCUAGC,apparent Kd,MS2 coat protein [2]; [9],326 nM
same,apparent Kd,MS2 coat protein [2]; [10],53.5 nM
CCGGCCAAUUAGAAAUUAAUUGGCCGGAAACGAGGACCGGUACGGCCGCCACUCGUGGCGGGAGAAACAUGAGGAUCACCCAUGU,apparent Kd,MS2 coat protein [2]; [7],40 nM
same,apparent Kd,MS2 coat protein [2]; [8],26 nM
GGUAACUCUACGGCCGCCACUGAACAUGAGGAUCACCCAUGUAAUGUUCAGAUUUUUUUUUUUUACAGGACCGGGUAGUGUUACC,apparent Kd,MS2 coat protein [2]; [9],178 nM
same,apparent Kd,MS2 coat protein [2]; [10],118 nM
AAGCGGGCGACGGCCGCCACUUGCCUGUAAUUAGAGAAGGCACAUGAGGAUCACCCAUGUCCCGCAAGGACCGGGUUGCCUCACU,apparent Kd,MS2 coat protein [2]; [9],417 nM
same,apparent Kd,MS2 coat protein [2]; [10],84.5 nM
AGGUACAGCAGGUGAUUCUGGCUGUACCAACGAGGACCGGUACGGCCGCCACUCGAAUAAACAUGAGGAUCACCCAUGUACAAAU,apparent Kd,MS2 coat protein [2]; [9],24.6 nM
same,apparent Kd,MS2 coat protein [2]; [10],21.6 nM
CAUGUGAAAAUAAGAAGAAGAAGAAUAAAUCGAGGACCGGUACGGCCGCCACUCGUCGAAUCACAUGAGGAUCACCCAUGUAGCC,apparent Kd,MS2 coat protein [2]; [7],65.1 nM
same,apparent Kd,MS2 coat protein [2]; [8],50.9 nM
UUAUAAGUACCGGUCCUCAGAUCCUCAUGACGAGGACCGGUACGGCCGCCACUCGAAACAUGAGGAUCACCCAUGUAAUAACACU,apparent Kd,MS2 coat protein [2]; [7],23.1 nM
same,apparent Kd,MS2 coat protein [2]; [8],19.9 nM
CGUAUUGGAAACAGUACGAGUGAUCCGGUCCGAGGACCGGUACGGCCGCCACUCGAAAUUAAUAAACAUGAGGAUCACCCAUGUA,apparent Kd,MS2 coat protein [2]; [7],17.8 nM
same,apparent Kd,MS2 coat protein [2]; [8],26.8 nM
UAAACUACACAUGAGGAUCACCCAUGUGGCCGAGGACCGGUACGGCCGCCACUCGUGUGUUAAUAAAAGAACUGCAAGGUUCUUC,apparent Kd,MS2 coat protein [2]; [9],174 nM
same,apparent Kd,MS2 coat protein [2]; [10],73.1 nM
UGUCAGCGAAAGUUGACAUGUUGAACCGGUCGAGGACCGGUACGGCCGCCACUCGAUCUCUCGUACAUGAGGAUCACCCAUGUCG,apparent Kd,MS2 coat protein [2]; [9],11.5 nM
same,apparent Kd,MS2 coat protein [2]; [10],10.7 nM
GUUGGACUUUCGGCCGCCACUGAGAGAGUCAUGUGAACAUGAGGAUCACCCAUGUAAUAUAUAUACAGGACCGGGAGGGUUGUAA,apparent Kd,MS2 coat protein [2]; [7],13.3 nM
same,apparent Kd,MS2 coat protein [2]; [8],9.9 nM
AACAUGAGGAUCACCCAUGUCCCAUGUGAACGAGGACCGGUACGGCCGCCACUCGAAUGAGGCGGCACAUGAGGAUCACCCACAU,apparent Kd,MS2 coat protein [2]; [9],131 nM
same,apparent Kd,MS2 coat protein [2]; [10],196 nM
AAAAUAAAAUAAAAGGUGGAAAUAAGGCGGCGAGGACCGGUACGGCCGCCACUCGCGUACAUGAGGAUCACCCAUGUCUGAAAAU,apparent Kd,MS2 coat protein [2]; [9],22.4 nM
same,apparent Kd,MS2 coat protein [2]; [10],27.4 nM
